Data taken from ChEMBL document CHEMBL2384906, “Biological activity, design, synthesis and structure activity relationship of some novel derivatives of curcumin containing sulfonamides” (Eur J Med Chem, 2013).
Converted amounts (≈) assume the structure as drawn. The source made the active and inactive calls. No cut-off for these calls is given here.

Legend:
Bacillus cereus [1] = test: Antimicrobial activity against Bacillus cereus MTCC 7350 after 24 hrs by broth micro serial dilution method; type: functional; details: MTCC 7350, 24 h
Method in brief: (§1)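 This was broth microdilution in autoclaved Mueller-Hinton broth. 150 µL of compound per well was serially diluted […], and 50 µL of test organism was added. Plates were incubated 24 h at 37 °C and optical density was read.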

HepG2 = test: Cytotoxicity against human HepG2 cells after 24 hrs by MTT assay; type: functional, cell-based
Method in brief: (§2)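 The MTT assay seeded 5 × 10⁴ cells per well and grew them 24 h in RPMI 1640 with compound at 2.5–200 µM. Medium without cells was the blank and adriamycin the positive control. MTT was added for 4 h at 37 °C, formazan was solubilised, and absorbance was read at 570 nm. IC50 is the concentration that cuts viability 50% against untreated cells.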

HeLa = test: Cytotoxicity against human HeLa cells after 24 hrs by MTT assay; type: functional, cell-based; method in brief: as §2
Pseudomonas aeruginosa [2] = test: Antimicrobial activity against Pseudomonas aeruginosa ATCC 15499 after 24 hrs by broth micro serial dilution method; type: functional; details: ATCC 15499, 24 h; method in brief: as §1
Pseudomonas aeruginosa [3] = test: Antimicrobial activity against Pseudomonas aeruginosa ATCC 15499 assessed as diameter of inhibition zone at 80 uM after 24 hrs by Kirby -Baur disc diffusion method; type: functional; details: ATCC 15499, 24 h, read-out: DIZ
Method in brief: (§3)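 Kirby-Bauer disc diffusion was used. Acetone stocks (160 µM) were serially doubled down to 80, 40 and 20 µM. 4 µL of each went onto 5 mm sterile paper discs, which were dried 30 min at 50 °C. Inoculum was 1.5 × 10⁸ CFU/mL diluted to 3 × 10² CFU/mL, and 50 µL was spread on Mueller-Hinton agar. After 24 h at 37 °C the inhibition-zone diameter was measured. Ciprofloxacin served as positive control.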

Staphylococcus aureus [4] = test: Antimicrobial activity against Staphylococcus aureus ATCC 11632 assessed as diameter of inhibition zone at 80 uM after 24 hrs by Kirby -Baur disc diffusion method; type: functional; details: ATCC 11632, 24 h, read-out: DIZ; method in brief: as §3
Mus musculus = test: Antiinflammatory activity in mouse assessed as inhibition of carrageenan-induced increase in paw volume at 200 mg/kg administered 1 hr prior to carrageenan challenge measured after 3 hrs relative to control; type: functional
Method in brief: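 Mice were fasted 2 h and placed in groups of five. Controls received saline i.p. Phenylbutazone was given at 100 mg/kg i.p., curcumin at 200 mg/kg i.p., and derivatives at 200 mg/kg. After 1 h, 0.1 mL of 1% carrageenan in saline was injected subplantar into the right hind paw. Paw volume was followed by plethysmometer for 3 h, and % inhibition was calculated as (Vc − Vt)/Vc × 100.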

Curvularia lunata [5] = test: Antifungal activity against Curvularia lunata MTCC 581 after 48 hrs; type: functional; details: MTCC 581, 48 h
Aspergillus niger [6] = test: Antifungal activity against Aspergillus niger MTCC 1108 assessed as zone of inhibition at 40 uM after 48 hrs by disc diffusion method; type: functional; details: MTCC 1108, 48 h, read-out: IZ
Method in brief: (§4)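 Spores from 4-day potato dextrose agar cultures, suspended in sterile water at 1.5 × 10⁵ CFU/mL. 0.2 mL was spread on potato dextrose agar. 5 mm filter-paper discs soaked with test compound were laid on the lawn. Incubation was 48 h at 28 °C, then the inhibition zone was measured in mm. Fluconazole was the positive control and acetone the negative control.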

Curvularia lunata [7] = test: Antifungal activity against Curvularia lunata MTCC 581 assessed as zone of inhibition at 20 uM after 48 hrs by disc diffusion method; type: functional; method in brief: as §4
Aspergillus niger [8] = test: Antifungal activity against Aspergillus niger MTCC 1108 after 48 hrs; type: functional; details: MTCC 1108, 48 h
Salmonella typhi [9] = test: Antimicrobial activity against Salmonella typhi ATCC 23564 assessed as diameter of inhibition zone at 20 uM after 24 hrs by Kirby -Baur disc diffusion method; type: functional, Salmonella enterica subsp. enterica serovar Typhi; details: Salmonella enterica, ATCC 23564, 24 h; read-out: DIZ
Curvularia lunata [10] = test: Antifungal activity against Curvularia lunata MTCC 581 assessed as zone of inhibition at 40 uM after 48 hrs by disc diffusion method; type: functional; details: MTCC 581, 48 h, read-out: IZ; method in brief: as §4
Trichoderma viride [11] = test: Antifungal activity against Trichoderma viride MTCC 1107 assessed as zone of inhibition at 80 uM after 48 hrs by disc diffusion method; type: functional; details: MTCC 1107, 48 h, read-out: IZ; method in brief: as §4
Curvularia lunata [12] = test: Antifungal activity against Curvularia lunata MTCC 581 assessed as zone of inhibition at 80 uM after 48 hrs by disc diffusion method; type: functional; details: MTCC 581, 48 h, read-out: IZ; method in brief: as §4
Bacillus cereus [13] = test: Antimicrobial activity against Bacillus cereus MTCC 7350 assessed as diameter of inhibition zone at 40 uM after 24 hrs by Kirby -Baur disc diffusion method; type: functional; method in brief: as §3
HCT-116 = test: Cytotoxicity against human HCT116 cells after 24 hrs by MTT assay; type: functional, cell-based; method in brief: as §2
Pseudomonas aeruginosa [14] = test: Antimicrobial activity against Pseudomonas aeruginosa ATCC 15499 assessed as diameter of inhibition zone at 40 uM after 24 hrs by Kirby -Baur disc diffusion method; type: functional; method in brief: as §3
Pseudomonas aeruginosa [15] = test: Antimicrobial activity against Pseudomonas aeruginosa ATCC 15499 assessed as diameter of inhibition zone at 20 uM after 24 hrs by Kirby -Baur disc diffusion method; type: functional; method in brief: as §3
Escherichia coli [16] = test: Antimicrobial activity against Escherichia coli ATCC 35218 assessed as diameter of inhibition zone at 20 uM after 24 hrs by Kirby -Baur disc diffusion method; type: functional; details: ATCC 35218, 24 h, read-out: DIZ; method in brief: as §3
Staphylococcus aureus [17] = test: Antimicrobial activity against Staphylococcus aureus ATCC 11632 assessed as diameter of inhibition zone at 20 uM after 24 hrs by Kirby -Baur disc diffusion method; type: functional; details: ATCC 11632, 24 h, read-out: DIZ; method in brief: as §3
Aspergillus flavus [18] = test: Antifungal activity against Aspergillus flavus MTCC 1021 assessed as zone of inhibition at 80 uM after 48 hrs by disc diffusion method; type: functional; method in brief: as §4
Salmonella typhi [19] = test: Antimicrobial activity against Salmonella typhi ATCC 23564 assessed as diameter of inhibition zone at 80 uM after 24 hrs by Kirby -Baur disc diffusion method; type: functional, Salmonella enterica subsp. enterica serovar Typhi; details: Salmonella enterica, ATCC 23564, 24 h; read-out: DIZ
Bacillus cereus [20] = test: Antimicrobial activity against Bacillus cereus MTCC 7350 assessed as diameter of inhibition zone at 80 uM after 24 hrs by Kirby -Baur disc diffusion method; type: functional; details: MTCC 7350, 24 h, read-out: DIZ; method in brief: as §3
Bacillus cereus [21] = test: Antimicrobial activity against Bacillus cereus MTCC 7350 assessed as diameter of inhibition zone at 20 uM after 24 hrs by Kirby -Baur disc diffusion method; type: functional; method in brief: as §3
Staphylococcus aureus [22] = test: Antimicrobial activity against Staphylococcus aureus ATCC 11632 assessed as diameter of inhibition zone at 40 uM after 24 hrs by Kirby -Baur disc diffusion method; type: functional; details: ATCC 11632, 24 h, read-out: DIZ; method in brief: as §3
Aspergillus flavus [23] = test: Antifungal activity against Aspergillus flavus MTCC 1021 after 48 hrs; type: functional
Trichoderma viride [24] = test: Antifungal activity against Trichoderma viride MTCC 1107 assessed as zone of inhibition at 20 uM after 48 hrs by disc diffusion method; type: functional; method in brief: as §4
Aspergillus niger [25] = test: Antifungal activity against Aspergillus niger MTCC 1108 assessed as zone of inhibition at 20 uM after 48 hrs by disc diffusion method; type: functional; method in brief: as §4
Salmonella typhi [26] = test: Antimicrobial activity against Salmonella typhi ATCC 23564 after 24 hrs by broth micro serial dilution method; type: functional, Salmonella enterica subsp. enterica serovar Typhi; details: Salmonella enterica, ATCC 23564, 24 h
Escherichia coli [27] = test: Antimicrobial activity against Escherichia coli ATCC 35218 assessed as diameter of inhibition zone at 80 uM after 24 hrs by Kirby -Baur disc diffusion method; type: functional; details: ATCC 35218, 24 h, read-out: DIZ; method in brief: as §3
Escherichia coli [28] = test: Antimicrobial activity against Escherichia coli ATCC 35218 after 24 hrs by broth micro serial dilution method; type: functional; details: ATCC 35218, 24 h; method in brief: as §1
Staphylococcus aureus [29] = test: Antimicrobial activity against Staphylococcus aureus ATCC 11632 after 24 hrs by broth micro serial dilution method; type: functional; details: ATCC 11632, 24 h; method in brief: as §1
QG-56 = test: Cytotoxicity against human QG56 cells after 24 hrs by MTT assay; type: functional, cell-based; method in brief: as §2
Salmonella typhi [30] = test: Antimicrobial activity against Salmonella typhi ATCC 23564 assessed as diameter of inhibition zone at 40 uM after 24 hrs by Kirby -Baur disc diffusion method; type: functional, Salmonella enterica subsp. enterica serovar Typhi; details: Salmonella enterica, ATCC 23564, 24 h; read-out: DIZ
Escherichia coli [31] = test: Antimicrobial activity against Escherichia coli ATCC 35218 assessed as diameter of inhibition zone at 40 uM after 24 hrs by Kirby -Baur disc diffusion method; type: functional; details: ATCC 35218, 24 h, read-out: DIZ; method in brief: as §3
Aspergillus niger [32] = test: Antifungal activity against Aspergillus niger MTCC 1108 assessed as zone of inhibition at 80 uM after 48 hrs by disc diffusion method; type: functional; details: MTCC 1108, 48 h, read-out: IZ; method in brief: as §4
Trichoderma viride [33] = test: Antifungal activity against Trichoderma viride MTCC 1107 after 48 hrs; type: functional; details: MTCC 1107, 48 h
Trichoderma viride [34] = test: Antifungal activity against Trichoderma viride MTCC 1107 assessed as zone of inhibition at 40 uM after 48 hrs by disc diffusion method; type: functional; details: MTCC 1107, 48 h, read-out: IZ; method in brief: as §4

## COc1cc(/C=C/C(O)=C/C(/C=C/c2ccc(O)c(OC)c2)=N/c2ccc(S(N)(=O)=O)cc2)ccc1O
Bacillus cereus [1]
  MIC: > 80 µM
HepG2
  IC50: 50 µM
HeLa
  IC50: 100 µM
Pseudomonas aeruginosa [2]
  MIC: > 80 µM
Pseudomonas aeruginosa [3]
  zone of inhibition at 80 µM: 11 mm
Staphylococcus aureus [4]
  zone of inhibition at 80 µM: 14 mm
Mus musculus
  inhibition in vivo at 200 mg/kg: 29%
Curvularia lunata [5]
  MIC: 80 µM (≈ 41.8 µg/mL)
Aspergillus niger [6]
  zone of inhibition at 40 µM: 9 mm
Curvularia lunata [7]
  inhibition zone (IZ): inactive
Aspergillus niger [8]
  MIC: 40 µM (≈ 20.9 µg/mL)
Salmonella typhi [9]
  zone of inhibition at 20 µM: 9 mm
Curvularia lunata [10]
  zone of inhibition at 40 µM: 9 mm
Trichoderma viride [11]
  zone of inhibition at 80 µM: 11 mm
Curvularia lunata [12]
  zone of inhibition at 80 µM: 12 mm
Bacillus cereus [13]
  diameter of the inhibition zone (DIZ): inactive
HCT-116
  IC50: 50 µM
Pseudomonas aeruginosa [14]
  diameter of the inhibition zone (DIZ): inactive
Pseudomonas aeruginosa [15]
  diameter of the inhibition zone (DIZ): inactive
Escherichia coli [16]
  zone of inhibition at 20 µM: 12 mm
Staphylococcus aureus [17]
  zone of inhibition at 20 µM: 10 mm
Aspergillus flavus [18]
  inhibition zone (IZ): inactive
Salmonella typhi [19]
  zone of inhibition at 80 µM: 13 mm
Bacillus cereus [20]
  zone of inhibition at 80 µM: 9 mm
Bacillus cereus [21]
  diameter of the inhibition zone (DIZ): inactive
Staphylococcus aureus [22]
  zone of inhibition at 40 µM: 13 mm
Aspergillus flavus [23]
  MIC: inactive
Trichoderma viride [24]
  inhibition zone (IZ): inactive
Aspergillus niger [25]
  inhibition zone (IZ): inactive
Salmonella typhi [26]
  MIC: 40 µM (≈ 20.9 µg/mL)
Escherichia coli [27]
  zone of inhibition at 80 µM: 15 mm
Escherichia coli [28]
  MIC: 40 µM (≈ 20.9 µg/mL)
Staphylococcus aureus [29]
  MIC: 40 µM (≈ 20.9 µg/mL)
QG-56
  IC50: 100 µM
Salmonella typhi [30]
  zone of inhibition at 40 µM: 11 mm
Escherichia coli [31]
  zone of inhibition at 40 µM: 13 mm
Aspergillus niger [32]
  zone of inhibition at 80 µM: 11 mm
Trichoderma viride [33]
  MIC: 80 µM (≈ 41.8 µg/mL)
Trichoderma viride [34]
  zone of inhibition at 40 µM: 10 mm
